Our source for the zone of inhibition, inhibition in vivo and Activity values is ChEMBL document CHEMBL1828509, “Synthesis, pharmacological evaluation and docking studies of coumarin derivatives” (2011).

Common to all, as to type: functional
Experiment [1] concerns Candida albicans. Description: Antifungal activity against Candida albicans MTCC 183 at 50 ug/ml. To be noted: read-out: IZ.
The test system of experiment [2] is Rattus norvegicus. In words: Antiinflammatory activity in Wistar albino rat assessed as inhibition of carrageenan-induced paw edema at 20 mg/kg, po administered 30 mins before carrageenan challenge measured after 3 hrs by plethysmograph. Put shortly: (§1)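 Male Wistar albino rats (150–200 g), six per group, dosed orally with 20 mg/kg suspension; control got 0.1 ml of 1% gum acacia suspension orally. After 30 min, 0.1 ml of 1% carrageenan in normal saline injected sub-plantar into the right hind paw. Paw volume measured by plethysmograph at 0, 1, 2, 3 and 4 h; percent edema inhibition versus control at matching time.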

The subject of experiment [3] is Rattus norvegicus. In words: Antiinflammatory activity in Wistar albino rat assessed as inhibition of carrageenan-induced paw edema at 20 mg/kg, po administered 30 mins before carrageenan challenge measured after 2 hrs by plethysmograph. Put shortly:
as §1

Experiment [4] concerns Bacillus subtilis. Description: Antimicrobial activity against Bacillus subtilis MTCC 1789 at 50 ug/ml. To be noted: read-out: IZ.
The subject of experiment [5] is Aspergillus niger. In words: Antifungal activity against Aspergillus niger MTCC 282 at 25 ug/ml. To be noted: read-out: IZ.
In experiment [6] the test system is Candida albicans. In words: Antifungal activity against Candida albicans MTCC 183 at 10 ug/ml. To be noted: read-out: IZ.
For experiment [7], the system named is Candida albicans. Description: Antifungal activity against Candida albicans MTCC 183 at 25 ug/ml. To be noted: read-out: IZ.
Experiment [8] has as its system Escherichia coli. In words: Antimicrobial activity against Escherichia coli MTCC 4315 at 50 ug/ml. To be noted: read-out: IZ.
Experiment [9] deals with Bacillus subtilis. In words: Antimicrobial activity against Bacillus subtilis MTCC 1789 at 25 ug/ml. The following applies: read-out: IZ.
The next experiment relates to Mus musculus. Description: Analgesic activity in mouse assessed as inhibition of acetic acid-induced writhing administered 30 mins before acetic acid challenge measured after 30 mins relative to control. Also on record: concentration or dose not given beside the values. The gist of the method: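 Groups of six mice (20–30 g, both sexes, pregnant females excluded) dosed with test compound; 30 min later 0.25 ml/mouse of 0.5% acetic acid given i.p. Writhes counted over the next 30 min. Mean writhes per group ± SE; percent decrease versus untreated control mice.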

In experiment [10] the test system is Rattus norvegicus. In words: Antiinflammatory activity in Wistar albino rat assessed as inhibition of carrageenan-induced paw edema at 20 mg/kg, po administered 30 mins before carrageenan challenge measured after 1 hr by plethysmograph. Put shortly: as §1
Experiment [11] concerns Aspergillus niger. In words: Antifungal activity against Aspergillus niger MTCC 282 at 10 ug/ml. To be noted: read-out: IZ.
The test system of experiment [12] is Rattus norvegicus. Description: Antiinflammatory activity in Wistar albino rat assessed as inhibition of carrageenan-induced paw edema at 20 mg/kg, po administered 30 mins before carrageenan challenge measured after 4 hrs by plethysmograph. Put shortly: as §1
Experiment [13] has as its system Escherichia coli. In words: Antimicrobial activity against Escherichia coli MTCC 4315 at 25 ug/ml. To be noted: read-out: IZ.
In experiment [14] the test system is Bacillus subtilis. In words: Antimicrobial activity against Bacillus subtilis MTCC 1789 at 10 ug/ml. The following applies: read-out: IZ.
Experiment [15] deals with Escherichia coli. In words: Antimicrobial activity against Escherichia coli MTCC 4315 at 10 ug/ml. To be noted: read-out: IZ.
In experiment [16] the test system is Aspergillus niger. In words: Antifungal activity against Aspergillus niger MTCC 282 at 50 ug/ml. To be noted: read-out: IZ.

With `Cc1cc(=O)oc2cc(OC(=O)CNN3C=NNC3)ccc12`, the zone of inhibition at 50 µg/mL with Candida albicans [1] worked out at 15.4 mm; with Bacillus subtilis [4] it was 18.1 mm; in the experiment on Escherichia coli [8], 16.2 mm. Further, the inhibition in vivo at 20 mg/kg with Rattus norvegicus [2] was 27.6%; with Rattus norvegicus [3] it was 42.3%; in the experiment on Rattus norvegicus [10] it was 42.8%; in the experiment on Rattus norvegicus [12] it was 22.2%. Further, the zone of inhibition at 25 µg/mL is 13.6 mm with Aspergillus niger [5], 13.4 mm in the experiment on Candida albicans [7], 14.3 mm with Bacillus subtilis [9] and 14.1 mm with Escherichia coli [13]. The zone of inhibition at 10 µg/mL in the experiment with Candida albicans [6] is 12.4 mm; in the experiment with Aspergillus niger [11], 11.2 mm; in the experiment with Bacillus subtilis [14], 12.5 mm. The Activity in the experiment with Mus musculus is 37%.
In the case of `Cc1cc(=O)oc2cc(OC(=O)CNc3ccccc3[N+](=O)[O-])ccc12`, the inhibition in vivo at 20 mg/kg in the experiment with Rattus norvegicus [2] is 15.9%; with Rattus norvegicus [3], 16.6%; with Rattus norvegicus [10], 21.4%; in the experiment on Rattus norvegicus [12], 15.2%. In addition, in the experiment with Bacillus subtilis [4], the zone of inhibition at 50 µg/mL stood at 13.7 mm. For the same compound, the zone of inhibition at 25 µg/mL was determined as 10.4 mm with Candida albicans [7], 12.4 mm with Bacillus subtilis [9] and 10.1 mm with Escherichia coli [13]. Further, the Activity in the experiment on Mus musculus came to 28%. Moreover, the zone of inhibition at 10 µg/mL with Aspergillus niger [11] turned out to be 10.1 mm; in the experiment with Bacillus subtilis [14], 11.2 mm.
Regarding `Cc1cccc(NCC(=O)Oc2ccc3c(C)cc(=O)oc3c2)c1`, the zone of inhibition at 50 µg/mL in the experiment with Candida albicans [1] was 14.4 mm; in the experiment with Bacillus subtilis [4] it was 13.6 mm; with Aspergillus niger [16], 13.4 mm; with Escherichia coli [8], 16.9 mm. Further, the zone of inhibition at 10 µg/mL in the experiment with Escherichia coli [15] was determined as 11 mm; with Candida albicans [6], 11.4 mm; with Bacillus subtilis [14], 10.5 mm. Moreover, the inhibition in vivo at 20 mg/kg in the experiment on Rattus norvegicus [2] was found to be 15.9%; in the experiment on Rattus norvegicus [3], 15.3%; in the experiment on Rattus norvegicus [10], 12.5%; in the experiment on Rattus norvegicus [12] it was 23.7%. Besides, the zone of inhibition at 25 µg/mL in the experiment on Aspergillus niger [5] turned out to be 12.2 mm; in the experiment with Candida albicans [7], 13.4 mm; in the experiment on Bacillus subtilis [9], 12.4 mm; in the experiment with Escherichia coli [13], 14 mm. The Activity with Mus musculus is given as 13%.
For `COc1ccccc1NCC(=O)Oc1ccc2c(C)cc(=O)oc2c1`, the values for the zone of inhibition at 50 µg/mL in the experiment with Candida albicans [1], in the experiment on Aspergillus niger [16] and in the experiment on Escherichia coli [8] were 12.4 mm, 12.4 mm and 10.2 mm, respectively. In addition, the inhibition in vivo at 20 mg/kg was determined as 26.6% in the experiment with Rattus norvegicus [2], 15.3% in the experiment with Rattus norvegicus [3], 10.7% in the experiment on Rattus norvegicus [10] and 19.4% with Rattus norvegicus [12]. Moreover, the zone of inhibition at 25 µg/mL with Bacillus subtilis [9] is 11.4 mm. For the same compound, in the experiment with Mus musculus, the Activity was 28%. Moreover, the zone of inhibition at 10 µg/mL turned out to be 10.4 mm with Aspergillus niger [11] and 10.2 mm with Bacillus subtilis [14].
Take `Cc1cc(=O)oc2cc(OC(=O)CNc3nccs3)ccc12`: the zone of inhibition at 50 µg/mL amounted to 12.4 mm with Candida albicans [1], 16.9 mm with Bacillus subtilis [4], 16.5 mm in the experiment on Aspergillus niger [16] and 18.4 mm with Escherichia coli [8]. The inhibition in vivo at 20 mg/kg came out at 47.8% in the experiment with Rattus norvegicus [2], 37.1% with Rattus norvegicus [3], 39.2% in the experiment with Rattus norvegicus [10] and 32.3% in the experiment with Rattus norvegicus [12]. In addition, the zone of inhibition at 25 µg/mL in the experiment on Aspergillus niger [5] was found to be 15.4 mm; in the experiment on Bacillus subtilis [9] it was 14.4 mm; with Escherichia coli [13] it was 10.2 mm. Further, the zone of inhibition at 10 µg/mL in the experiment with Candida albicans [6] came to 10.1 mm; in the experiment with Aspergillus niger [11] it was 13.4 mm; in the experiment on Bacillus subtilis [14], 10.4 mm. Further, the Activity in the experiment with Mus musculus came out at 45%.
For `Cc1ccccc1NCC(=O)Oc1ccc2c(C)cc(=O)oc2c1`, the zone of inhibition at 50 µg/mL in the experiment with Candida albicans [1] was 12.2 mm; with Bacillus subtilis [4], 11.6 mm; in the experiment with Aspergillus niger [16] it was 13.1 mm. Moreover, the inhibition in vivo at 20 mg/kg came to 17% with Rattus norvegicus [2], 15.3% in the experiment on Rattus norvegicus [3], 12.5% in the experiment with Rattus norvegicus [10] and 19.4% in the experiment with Rattus norvegicus [12]. Besides, the zone of inhibition at 25 µg/mL in the experiment with Aspergillus niger [5] is 12.4 mm; with Escherichia coli [13], 10.5 mm. The Activity in the experiment with Mus musculus turned out to be 23%. The zone of inhibition at 10 µg/mL in the experiment on Aspergillus niger [11] worked out at 10.6 mm.
